Screening data deposited in PubChem by several laboratories.
An excerpt weighted towards active compounds, which were near 2.8% of everything screened.
Mcl1 Bid PPI: Mcl-1/Bid binding inhibitors, primary screen, biochemical, TR-FRET, 1536-well | inhibition, % at 21.7 µM | Induced myeloid leukemia cell differentiation protein Mcl-1 (Homo sapiens), Q07820 | AID 1021, 2008 | TR-FRET Mcl-1/Bid-Dy647 peptide binding | 0.97% of 220,000 active;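 active = compounds that cut the binding signal by more than half at the single screening dose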;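 also: His-tagged Mcl-1 with europium anti-His antibody binding Bid BH3 peptide; 0% = Mcl-1 plus peptide wells and 100% = peptide-only wells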
Target sequence (Q07820 whole entry, looked up): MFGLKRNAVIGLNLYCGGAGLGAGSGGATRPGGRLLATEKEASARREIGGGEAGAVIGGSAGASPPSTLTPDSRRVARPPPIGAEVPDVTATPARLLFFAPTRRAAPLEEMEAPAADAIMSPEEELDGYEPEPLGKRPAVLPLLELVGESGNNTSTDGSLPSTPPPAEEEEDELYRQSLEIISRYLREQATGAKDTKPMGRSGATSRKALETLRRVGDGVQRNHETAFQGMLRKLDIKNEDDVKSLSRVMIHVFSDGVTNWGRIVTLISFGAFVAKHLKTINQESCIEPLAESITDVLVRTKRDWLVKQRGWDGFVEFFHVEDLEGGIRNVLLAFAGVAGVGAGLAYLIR
Arbovirus inh: antivirals against arbovirus infection, primary screen, cell-based, full library, 10K replicate subset | arbovirus infection cell-based antiviral screen | inhibition, % at 10 µM | 0.37% of 200,000 active; in the data active = inhibition above about 30%
Biofilm kill mix: clotrimazole potentiators killing C. albicans biofilm, primary screen, 4-compound mixtures. C. albicans biofilm persisters + clotrimazole, fluorescence viability; primary screen in compound mixtures of four per well. inhibition, % at 7.6 µM. 0.02% of 120,000 active. AID 1242, 2008;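 active = inhibition above 30.3% in the primary screen of four-compound pools, then above 30% when the compound was retested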;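 also: compounds exposed to preformed 24 h biofilms for 48 h; 0% = untreated biofilm control and 100% = clotrimazole plus chlorhexidine kill blank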
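System: C. albicans CAF4-2 wild-type biofilms; Medium: RPMI/MOPS medium, pH 7.0; Reagent: Clotrimazole, 50 µg/mL; Times: biofilm formation 24 h, compound exposure 48 h, 37 °C; Detection: 2-h Alamar Blue fluorescence, 535/590 nm excitation/emission; Evaluation: percent inhibition of biofilm viability.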
Calpain2 inh: inhibitors of pig calpain II, primary screen, biochemical, fluorogenic peptide substrate, 1536-well | purified calpain II, 30 min | inhibition, % at 16 µM | 0.37% of 220,000 active | AID 1236, 2008;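 active = inhibition above about 50%, limit read from the data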
Bim-Mcl-1: inhibitors of Bim peptide binding to Mcl-1, primary screen, biochemical, bead-based flow cytometry, multiplex | AID 1009, 2008 | inhibition, % at 10 µM | Bim peptide-Mcl-1 binding | 0.1% of 190,000 active; in the data active = inhibition above about 40%;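 also: 0% = no compound tracer wells and 100% = peptide blocker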
Mcl1-Noxa inh: Mcl-1/Noxa binding inhibitors, primary screen, biochemical, TR-FRET, 1536-well; Induced myeloid leukemia cell differentiation protein Mcl-1 (Homo sapiens), Q07820; TR-FRET Mcl-1/Noxa peptide binding, 2 h; inhibition, % at 21.7 µM; 1.5% of 220,000 active;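 active = compounds that cut the protein-peptide binding signal by more than 50% relative to plate controls in a single-dose test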;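 also: His-tagged Mcl-1 with rhodamine Noxa BH3 peptide and terbium anti-His antibody; 0% = Mcl-1 plus Noxa peptide wells and 100% = peptide-only wells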
Starred values were filed as active, the others as inactive; x = no result given.

SMILES	Mcl1 Bid PPI	Arbovirus inh	Biofilm kill mix	Calpain2 inh	Bim-Mcl-1	Mcl1-Noxa inh
Cc1nnc(SCC(=O)N2N=C(c3ccc(Cl)cc3)CC2c2ccco2)[nH]c1=O (stereo not drawn)	-64	11	16	-9	4	53*
Cc1cc(C)c2sc(NC(=O)c3ccc(N4C(=O)CCC4=O)cc3)nc2c1	-21	x	28	21	x	-3
O=C(Nc1cnn(Cc2ccc(F)cc2)c1)C(c1ccccc1)c1ccccc1	0	10	16	53*	-7	7
COc1cccc(C(=O)Nc2ccc(NC(C)=O)cc2)c1	-25	2	x	-7	0	1
COc1cccc(CNC(=O)CCC2CCCN(C(=O)c3csc(C(C)C)n3)C2)c1 (stereo not drawn)	-14	0	14	28	-12	7
C=CCN(c1ccccc1)S(=O)(=O)c1ccc(Cl)c(C(=O)OCC(=O)N(C)C2CCS(=O)(=O)C2)c1 (stereo not drawn)	-8	3	-6	-14	-3	22
COc1cccc2c(=O)c3cccc(N)c3[nH]c12	-29	-6	3	-13	1	74*
CCCNC(=O)c1nnsc1Sc1ccc(Cl)cc1	-15	13	16	5	-1	6
O=C(NCc1cccnc1)c1ccc(-c2ccc(Cl)cc2)o1	-33	-19	10	-66	-3	9
CC(C)c1ccc(S(=O)(=O)N2CCN(C(C)C(=O)Nc3ccccc3-c3ccccc3)CC2)cc1 (stereo not drawn)	1	21	17	14	-1	-12
CCN1CCCc2cc(CN(CCN3CCOCC3)C(=S)Nc3cccc(C)c3)ccc21	-98	6	8	-16	-2	64*
NC(=O)Cc1ccc(Nc2nnc(-c3ccc(O)cc3)c3ccccc23)cc1	-4	0	16	-3	-6	31
COc1ccc(CCN=C(N)NS(=O)(=O)c2ccc(C)cc2)cc1OC	0	-4	17	-1	0	55*
O=C(Cc1c(Cl)cccc1Cl)NCCc1ccc(Cl)cc1	-5	-8	15	-13	-3	2
COC(=O)c1ccc(CSc2nc(-c3ccccc3)cs2)o1	-4	9	x	14	-2	80*
O=C1c2ccccc2C(=O)N1CCCCN(C(=O)c1cccc([N+](=O)[O-])c1)c1ccc(Cl)cc1	54*	-4	x	36	-1	0
Cc1nc(N)sc1-c1csc(NCc2ccccc2)n1	-19	-12	x	-84	-2	-12
CN(C)C(CNC(=O)c1ccc(S(=O)(=O)N(C)C)cc1)Cc1ccccc1 (stereo not drawn)	-9	7	14	12	1	4
O=C(CCc1nnc(CCCc2ccccc2)o1)NCCN1CCOC1=O	5	7	17	-1	-1	8
COc1ccc(-c2ocnc2C(=O)N2CCN(C(c3ccccc3)c3ccccc3)CC2)cc1	6	-10	3	-34	-5	-4
Cc1nc(SCC(=O)NC(=O)NC(C)C)nc(C)c1C	-15	2	8	15	0	64*
Cc1ccc(C)c(NS(=O)(=O)c2ccc3[nH]c(=O)oc3c2)c1	-57	-1	14	-49	0	59*
O=C(O)Cc1sc(N/N=C\c2ccccc2)nc1-c1ccccc1	-35	-5	15	17	-3	62*
O=C(CCCN1C(=O)/C(=C\c2cccc(Br)c2)SC1=S)Nc1cccnc1	59*	19	10	37	-3	38
O=C(Nc1ccc(Cl)cc1)Nc1ccc(N2CCOCC2)cc1	-19	-3	x	-26	-5	x
O=C(Nc1ccc(F)cc1)C(=O)c1c(O)[nH]c2ccc([N+](=O)[O-])cc12	-36	x	15	57*	x	-2
Oc1c(C(c2ccccc2Cl)N2CCCC2)ccc2cccnc12 (stereo not drawn)	-3	-30	7	29	0	28
O=S(=O)(NC1=NCCCCC1)c1ccc2ccccc2c1	-9	6	8	7	-1	-1
